# Experimental data: publication PMC3651860 (Journal of the American Chemical Society, 2011)
# Entries after “also recorded” stand apart in the source; their conditions may differ. Where two headings read alike, the source gives them in different places. Primed or numbered codes have the meaning given here. Biotin′ = not defined here; Az8 = not defined here
# How the values were obtained:
# Akt1-S473E-T308P [1] = test: Competitive enzyme kinetic assays of Akt1 with triligand; type: biochemical
# In short: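 Akt1 kinase domain (S473E mimic, Hi5 insect-cell expressed, T308-phosphorylated form) assayed at varying peptide-substrate or ATP concentrations across varying test compound concentrations. KM and Vmax were fitted by nonlinear regression. Ki came from negative x-intercepts of Dixon plots (1/v vs [compound], varying ATP), and Ki' from intercepts of Cornish-Bowden plots ([peptide]/v vs [compound], varying peptide). Both are given as mean ± standard deviation.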
# Akt1-S473E-T308P [2] = details: read-out: KM (literature); ATP; ref 21 (Klein et. al.); cited from earlier work
# Akt1-S473E-T308P [3] = test: Akt1 kinase inhibition test of candidate anchor sequences; type: biochemical; details: Figure S6
# Target sequence in this assay (P31749 150-480 S473E limits assumed): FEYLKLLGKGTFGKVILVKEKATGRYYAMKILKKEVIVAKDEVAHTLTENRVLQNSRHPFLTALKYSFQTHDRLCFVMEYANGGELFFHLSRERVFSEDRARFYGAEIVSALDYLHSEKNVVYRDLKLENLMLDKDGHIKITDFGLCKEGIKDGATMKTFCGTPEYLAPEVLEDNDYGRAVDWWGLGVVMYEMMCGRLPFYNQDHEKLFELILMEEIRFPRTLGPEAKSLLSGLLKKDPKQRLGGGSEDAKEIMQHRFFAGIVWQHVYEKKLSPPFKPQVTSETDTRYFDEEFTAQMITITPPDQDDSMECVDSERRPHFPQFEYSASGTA
# Akt-S473E = test: ELISA with immobilized Akt-S473E; type: binding
# In short: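 Akt1-S473E kinase domain, expressed in Hi5 insect cells, was immobilized on Ni-NTA plates. It was incubated with varying concentrations of biotinylated test peptide. Binding signal was normalized to the binding observed at saturation.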
# [4] = system: AKT in fixed OVCAR3 cells; test: Immunocytochemistry; type: cell-based; details: permeabilized OVCAR3 cells, unstimulated vs EGF+insulin
# In short: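 OVCAR3 cells were left unstimulated or treated with EGF plus insulin, then fixed and permeabilized. They were stained with fluorescein-labelled test compound, and a fluorescein-conjugated anti-Akt monoclonal antibody served as benchmark. Akt localization was imaged by immunofluorescence microscopy.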
# Akt1 = test: ELISA-based binding analysis over a range of kinase concentrations, Akt1; details: Figure S18
# GSK3β = test: ELISA-based binding analysis over a range of kinase concentrations, GSK3β; details: Figure S18
# [5] = target: Akt1 kinase domain with the S473E mutation (Akt1-S473E)
molecule,measurement,setting,value
"Nc1ncnc2c1ncn2[C@@H]1O[C@H](COP(=O)(O)OP(=O)(O)OP(=O)(O)O)[C@@H](O)[C@H]1O [ATP, reference compound]",Vmax,"Akt1-S473E-T308P [1]; Akt1-S473E-T308P, V vs. [ATP], variable [Triligand], nonlinear regression",98996 ± 8242 pmol/min/mg
same,Km,"Akt1-S473E-T308P [1]; read-out: KM (this work), Akt1-S473E-T308P, nonlinear regression (GraphPad), V vs. [ATP], variable [Triligand]",213 ± 25 µM
same,Km,Akt1-S473E-T308P [2],155 µM
Az8-VFYRLGY-CONH2 [anchor peptide],inhibition of the Akt1 kinase,Akt1-S473E-T308P [3]; absence of the conjugated small molecule inhibitor (Ac7),~95%
same,inhibition of the Akt1 kinase,Akt1-S473E-T308P [3]; presence of the conjugated small molecule inhibitor (Ac7),~95%
same,affinity,"Akt-S473E; anchor peptide, Akt, assay of this value not stated at the place",> 25 µM
"fluorescein-labeled triligand: fluorescein-labeled triligand employed as an ICC imaging agent (chain 1 VFYRLGY; chain 2 FWFLRG; chain 3 RHERI; N-terminal azido amino acid Az8 before V, joined through a 1,4-triazole to the Pra of the secondary peptide | N-terminal propargylglycine (Pra) before F, joined through a 1,4-triazole to Az8 of the an)",Akt localization in ICC (in words),[4],localization of Akt at the plasma membrane after cell stimulation
"triligand: tertiary peptide Ac-Az8-RHERI-CONH2 conjugated to the biligand to form a biotinylated branched triligand (chain 1 VFYRLGY; chain 2 FWFLRG; not fully specified; N-terminal azido amino acid Az8 before V, joined through a 1,4-triazole to the Pra of the secondary peptide; C-terminal biotin | N-terminal propargylglycine (Pra) before F, joined through a 1,4-triazo)",affinity for Akt1 (in words),Akt-S473E; comparison within anchor/biligand/triligand series,only marginally improved over the biligand; also recorded: only a modest affinity improvement
same,"change of affinity for Akt1, biligand to triligand",Akt1,increases modestly
same,"decrease of affinity for GSK3β, biligand to triligand",GSK3β,approximately 2 fold
same,inhibitory potency (in words),Akt1-S473E-T308P [1],low micromolar inhibitory potency
same,effect on KM,Akt1-S473E-T308P [1]; ATP is the varied substrate,no effect on KM
same,effect on enzyme Vmax,"Akt1-S473E-T308P [1]; increasing triligand concentration, varied [ATP] or varied [peptide]",reduction in the enzyme Vmax for both substrates
same,effect on KM,Akt1-S473E-T308P [1]; peptide concentration is varied,KM decreases
same,inhibition mode,"Akt1-S473E-T308P [1]; varied [ATP], variable [Triligand]",noncompetitive inhibition
same,inhibition mode,"Akt1-S473E-T308P [1]; varied [ATP], variable [Triligand], listed as Triligand",Noncompetitive
same,inhibition mode,"Akt1-S473E-T308P [1]; varied [Peptide], variable [Triligand]",uncompetitive inhibition
same,"mode of inhibition / inhibitory mechanism, overall",Akt1-S473E-T308P [1]; with respect to ATP and peptide substrates,allosteric mode of inhibition; also recorded: triligand inhibition occurs in a noncompetitive fashion; also recorded: not competitive with respect to either the peptide or ATP binding site; also recorded: allosteric mechanism
{Ac-Az8}-VFYRLGY-{Biotin′} (reading uncertain; also: printed as Ac-Az8-VFYRLGY-Biotin) [biotinylated anchor peptide Ac-Az8-VFYRLGY-Biotin],Kd,[5],> 25 µM
